The test is described as follows: Inhibition of rat small intestinal mucosal alpha-glucosidase using p-nitrophenyl-alpha-D-glucopyranoside as substrate by HPLC method. The gist of the method: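 Rat intestinal α-glucosidase; after incubation the product 4-nitrophenol is quantified at once by HPLC (gradient from 20% acetonitrile in water with 0.1‰ TFA to 100% acetonitrile over 10 min). Each concentration run 3 times in parallel; % inhibition from peak areas versus control minus control blank; IC50 from the concentration series.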

In the case of `CC(C)=CCC/C(C)=C/CCC1=C[C@H](c2ccc(C(C)(C)C)cc2)OC1=O`, the IC50 (usually the concentration that gives 50% inhibition) amounted to 40 nM.

The values above are taken from ChEMBL document CHEMBL4177753, “Structural Modification of Natural Product Ganomycin I Leading to Discovery of a α-Glucosidase and HMG-CoA Reductase Dual Inhibitor Improving Obesity and Metabolic Dysfunction in Vivo” (J Med Chem, 2018).
